In ChEMBL document CHEMBL4765263, “Design, synthesis, biological evaluation of 6-(2-amino-1H-benzo[d]imidazole-6-yl)quinazolin-4(3H)-one derivatives as novel anticancer agents with Aurora kinase inhibition” (Eur J Med Chem, 2020):
Activity calls are given as the source filed them. The rule behind the calls is not given here.

Experiments:
MDA-MB-231 [1] = test: Induction of cell cycle arrest in human MDA-MB-231 cells assessed as G2/M phase accumulation at 2 uM incubated for 24 hrs by PI staining based flow cytometry analysis (reference value: 16.62 %); assay type: functional
MDA-MB-231 [2] = test: Induction of apoptosis in human MDA-MB-231 cells assessed as early apoptotic cells at 4 uM incubated for 48 hrs by annexin V-FITC and PI staining based flow cytometry analysis (reference value: 3.90 %); assay type: functional
MDA-MB-231 [3] = test: Induction of cell cycle arrest in human MDA-MB-231 cells assessed as G0/G1 phase accumulation at 1 uM incubated for 24 hrs by PI staining based flow cytometry analysis (reference value: 42.84 %); assay type: functional
MDA-MB-231 [4] = test: Induction of apoptosis in human MDA-MB-231 cells assessed as necrotic cells at 1 uM incubated for 48 hrs by annexin V-FITC and PI staining based flow cytometry analysis (reference value: 3.08 %); assay type: functional
MDA-MB-231 [5] = test: Induction of cell cycle arrest in human MDA-MB-231 cells assessed as G2/M phase accumulation at 1 uM incubated for 24 hrs by PI staining based flow cytometry analysis (reference value: 16.62 %); assay type: functional
MDA-MB-231 [6] = test: Induction of apoptosis in human MDA-MB-231 cells assessed as late apoptotic cells at 2 uM incubated for 48 hrs by annexin V-FITC and PI staining based flow cytometry analysis (reference value: 2.52 %); assay type: functional
MDA-MB-231 [7] = test: Induction of apoptosis in human MDA-MB-231 cells assessed as necrotic cells at 2 uM incubated for 48 hrs by annexin V-FITC and PI staining based flow cytometry analysis (reference value: 3.08 %); assay type: functional
[8] = target: T1, Aurora kinase A (Homo sapiens) (UniProt O14965); test: Inhibition of Aurora A in human MDA-MB-231 cells assessed as reduction in Aurora Thr288 residue phosphorylation incubated for 24 hrs by Western blot analysis; assay type: cell-based; conditions: dose 1-4 µM
T1 sequence (whole entry): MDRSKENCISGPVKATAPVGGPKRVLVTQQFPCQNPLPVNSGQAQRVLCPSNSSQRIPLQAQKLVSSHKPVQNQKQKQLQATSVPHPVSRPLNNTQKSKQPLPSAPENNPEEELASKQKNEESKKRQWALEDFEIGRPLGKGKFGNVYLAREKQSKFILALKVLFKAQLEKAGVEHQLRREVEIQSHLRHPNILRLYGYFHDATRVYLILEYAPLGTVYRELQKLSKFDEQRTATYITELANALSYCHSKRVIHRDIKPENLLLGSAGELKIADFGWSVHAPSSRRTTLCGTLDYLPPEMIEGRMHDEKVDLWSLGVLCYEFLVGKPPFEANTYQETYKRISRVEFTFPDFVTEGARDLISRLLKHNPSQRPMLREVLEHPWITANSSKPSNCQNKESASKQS
Summary of the method: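 MDA-MB-231 cells exposed to DMSO or drug at set concentrations for 24 h. Western blot for phospho-Aurora A at Thr288 or phospho-histone H3 at Ser10, with total Aurora A, histone H3 and GAPDH antibodies also used. Bands quantified by densitometry.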

MDA-MB-231 [9] = test: Induction of cell cycle arrest in human MDA-MB-231 cells assessed as G0/G1 phase accumulation at 4 uM incubated for 24 hrs by PI staining based flow cytometry analysis (reference value: 42.84 %); assay type: functional
MDA-MB-231 [10] = test: Antiproliferative activity against human MDA-MB-231 cells assessed as reduction in cell growth incubated for 48 hrs; assay type: functional, cell-based; conditions: dose 0.5-2 µM
MDA-MB-231 [11] = test: Induction of apoptosis in human MDA-MB-231 cells; assay type: functional, cell-based; conditions: dose 1-4 µM
MDA-MB-231 [12] = test: Induction of cell cycle arrest in human MDA-MB-231 cells assessed as S phase accumulation at 4 uM incubated for 24 hrs by PI staining based flow cytometry analysis (reference value: 38.65 %); assay type: functional
MDA-MB-231 [13] = test: Induction of cell cycle arrest in human MDA-MB-231 cells assessed as S phase accumulation at 1 uM incubated for 24 hrs by PI staining based flow cytometry analysis (reference value: 38.65 %); assay type: functional
MDA-MB-231 [14] = test: Induction of apoptosis in human MDA-MB-231 cells assessed as increase in caspase-9 cleavage at 1 to 4 uM incubated for 48 hrs by Western blot analysis; assay type: functional, cell-based; conditions: dose 1-4 µM
Summary of the method: (§1)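 MDA-MB-231 cells treated for 48 h at set concentrations. Cleaved PARP, cleaved caspase-3 and cleaved caspase-9 detected by Western blot and quantified by densitometry. Mean ± SEM, n = 3.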

MDA-MB-231 [15] = test: Induction of apoptosis in human MDA-MB-231 cells assessed as early apoptotic cells at 1 uM incubated for 48 hrs by annexin V-FITC and PI staining based flow cytometry analysis (reference value: 3.90 %); assay type: functional
MDA-MB-231 [16] = test: Induction of apoptosis in human MDA-MB-231 cells assessed as late apoptotic cells at 1 uM incubated for 48 hrs by annexin V-FITC and PI staining based flow cytometry analysis (reference value: 2.52 %); assay type: functional
MDA-MB-231 [17] = test: Induction of apoptosis in human MDA-MB-231 cells assessed as increase in caspase-3 cleavage at 1 to 4 uM incubated for 48 hrs by Western blot analysis; assay type: functional, cell-based; conditions: dose 1-4 µM; summary of the method: as §1
MDA-MB-231 [18] = test: Induction of apoptosis in human MDA-MB-231 cells assessed as viable cells at 2 uM incubated for 48 hrs by annexin V-FITC and PI staining based flow cytometry analysis (reference value: 90.49 %); assay type: functional; conditions: read-out: Activity
MDA-MB-231 [19] = test: Induction of apoptosis in human MDA-MB-231 cells assessed as early apoptotic cells at 2 uM incubated for 48 hrs by annexin V-FITC and PI staining based flow cytometry analysis (reference value: 3.90 %); assay type: functional
MDA-MB-231 [20] = test: Induction of cell cycle arrest in human MDA-MB-231 cells assessed as G2/M phase accumulation at 5 uM incubated for 16 hrs by PI staining based flow cytometry analysis (reference value: 16.62 %)
MDA-MB-231 [21] = test: Induction of apoptosis in human MDA-MB-231 cells assessed as viable cells at 1 uM incubated for 48 hrs by annexin V-FITC and PI staining based flow cytometry analysis (reference value: 90.49 %); assay type: functional; conditions: read-out: Activity
MDA-MB-231 [22] = test: Induction of apoptosis in human MDA-MB-231 cells assessed as late apoptotic cells at 4 uM incubated for 48 hrs by annexin V-FITC and PI staining based flow cytometry analysis (reference value: 2.52 %); assay type: functional
Aurora kinase A = target: T2, Aurora kinase A (Homo sapiens, UniProt O14965); test: Inhibition of Aurora A (unknown origin) incubated for 1 hrs by HTRF assay
T2 sequence (O14965 whole entry): T1 sequence (whole entry)

PC-3 = test: Cytotoxicity against human PC-3 cells assessed as reduction in cell viability incubated for 72 hrs by MTT assay; assay type: functional, cell-based; conditions: PC-3, 72 h
Summary of the method: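 MTT viability assay. Cells kept in DMEM with 10% FBS at 37 °C and 5% CO2. Seeded at 5×10^3 cells per well and exposed to a range of compound concentrations from 20 mM DMSO stocks. IC50 is the mean of triplicate measurements.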

MDA-MB-231 [23] = test: Cytotoxicity against human MDA-MB-231 cells assessed as cell shrinkage at >1 uM incubated for 48 hrs; assay type: functional, cell-based; conditions: dose microM >1, time 48.0 hrs
Aurora kinase B = Aurora kinase B (Homo sapiens, UniProt Q96GD4); test: Inhibition of Aurora B (unknown origin) incubated for 1 hrs by HTRF assay
MDA-MB-231 [24] = test: Induction of cell cycle arrest in human MDA-MB-231 cells assessed as increase G2/M phase accumulation incubated for 24 hrs by PI staining based flow cytometry analysis; assay type: functional; conditions: dose 1-4 µM

Chain of Aurora kinase B (Q96GD4 whole entry): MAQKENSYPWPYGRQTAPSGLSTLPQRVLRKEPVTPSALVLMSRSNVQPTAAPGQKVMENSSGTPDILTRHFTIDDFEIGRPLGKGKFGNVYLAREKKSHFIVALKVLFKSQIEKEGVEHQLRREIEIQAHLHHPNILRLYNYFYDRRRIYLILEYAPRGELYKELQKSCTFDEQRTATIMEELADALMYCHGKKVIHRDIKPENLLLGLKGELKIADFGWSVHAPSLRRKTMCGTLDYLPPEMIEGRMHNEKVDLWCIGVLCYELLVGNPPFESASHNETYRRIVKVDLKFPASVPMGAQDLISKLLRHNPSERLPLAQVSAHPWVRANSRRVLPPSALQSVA

**Q.** Which Activity (MDA-MB-231 [1]) does the source give for `CCC(=O)Nc1nc2ccc(-c3ccc4ncn(CCN5CCOCC5)c(=O)c4c3)cc2[nH]1` here?
**A.** 39.38%

**Q.** What about the Activity (MDA-MB-231 [2]) of the same compound?
**A.** 15.33%

**Q.** And the Activity (MDA-MB-231 [3])?
**A.** 36.36%

**Q.** What about the Activity (MDA-MB-231 [4]) of the same compound?
**A.** 4.02%

**Q.** What about the Activity (MDA-MB-231 [5]) of the same compound?
**A.** 21.84%

**Q.** What about the Activity (MDA-MB-231 [6]) of the same compound?
**A.** 8.25%

**Q.** What about the Activity (MDA-MB-231 [7]) of the same compound?
**A.** 11.9%

**Q.** And the inhibition [8]?
**A.** Dose-dependent effect

**Q.** And the Activity (MDA-MB-231 [9])?
**A.** 5.59%

**Q.** And the Activity (MDA-MB-231 [10])?
**A.** Dose-dependent effect

**Q.** What about the Activity (MDA-MB-231 [11]) of the same compound?
**A.** Dose-dependent effect

**Q.** And the Activity (MDA-MB-231 [12])?
**A.** 6.99%

**Q.** And the Activity (MDA-MB-231 [13])?
**A.** 38.28%

**Q.** What about the Activity (MDA-MB-231 [14]) of the same compound?
**A.** Active

**Q.** What about the Activity (MDA-MB-231 [15]) of the same compound?
**A.** 4.27%

**Q.** What about the Activity (MDA-MB-231 [16]) of the same compound?
**A.** 2.71%

**Q.** And the Activity (MDA-MB-231 [17])?
**A.** Active

**Q.** And the viability at 2 µM (MDA-MB-231 [18])?
**A.** 68.2%

**Q.** What about the Activity (MDA-MB-231 [19]) of the same compound?
**A.** 11.61%

**Q.** And the Activity (MDA-MB-231 [20])?
**A.** 76.19%

**Q.** What about the viability at 1 µM (MDA-MB-231 [21]) of the same compound?
**A.** 89%

**Q.** And the Activity (MDA-MB-231 [22])?
**A.** 15.41%

**Q.** And the IC50 (Aurora kinase A)?
**A.** 21.9 nM

**Q.** What about the IC50 (PC-3) of the same compound?
**A.** 1090 nM

**Q.** What about the Activity (MDA-MB-231 [23]) of the same compound?
**A.** Active

**Q.** What about the IC50 (Aurora kinase B) of the same compound?
**A.** 273 nM

**Q.** And the Activity (MDA-MB-231 [24])?
**A.** Dose-dependent effect
